In ChEMBL document CHEMBL4270668, “Design, Synthesis, Molecular Dynamics Simulation, and Functional Evaluation of a Novel Series of 26RFa Peptide Analogues Containing a Mono- or Polyalkyl Guanidino Arginine Derivative” (J Med Chem, 2018) one finds EC50 and IC50 data, which are given here for 15 compounds.

Structures are written as SMILES. pEC50, pIC50: −log10 of the molar value. Starred links: 1 amine or outer side, 2 acyl side, 3 side chain; linkers in the order of their positions; H or OH if unused. Non-standard residues stand in square brackets, D forms with d. Residues, ends and D or L forms follow the SMILES beside them. X11 = CC(C)CNC(=N)NCCCC[C@H](N[*:1])C(=O)[*:2]; X16 = CC(C)CNC(=N)NCCC[C@H](N[*:1])C(=O)[*:2]; X18 = C/N=C(/NCC[C@H](N[*:1])C(=O)[*:2])N(C)C; X19 = C/N=C(\NC)NCCCC[C@H](N[*:1])C(=O)[*:2]; X2 = CCN(C)C(=N)NCCCC[C@H](N[*:1])C(=O)[*:2]; X21 = CCN(C)C(=N)NCCC[C@H](N[*:1])C(=O)[*:2]; X8 = CCN(CC)C(=N)NCCC[C@H](N[*:1])C(=O)[*:2]; X12 = CCCNC(=N)NCCCC[C@H](N[*:1])C(=O)[*:2]; X3 = CN(C)C(=N)NCCCC[C@H](N[*:1])C(=O)[*:2]; X5 = CCN(CC)C(=N)NCC[C@H](N[*:1])C(=O)[*:2]; X6 = N=C(NCCC[C@H](N[*:1])C(=O)[*:2])N1CCC1; X9 = N=C(NCC[C@H](N[*:1])C(=O)[*:2])N1CCC1; Arg(Me2s) = CN=C(NC)NCCC[C@H](N)C(=O)O; Arg(Et) = CCNC(=N)NCCC[C@H](N)C(=O)O; hArg = N=C(N)NCCCC[C@H](N)C(=O)O

As a reminder, the pEC50 is the negative decadic logarithm of the EC50, by convention in mol/L. One may read the pIC50 as the negative decadic logarithm of the IC50, by convention in mol/L.

Assay [1] deals with T1, Pyroglutamylated RF-amide peptide receptor (Homo sapiens, UniProt Q96P65).
T1 sequence (Q96P65 whole entry): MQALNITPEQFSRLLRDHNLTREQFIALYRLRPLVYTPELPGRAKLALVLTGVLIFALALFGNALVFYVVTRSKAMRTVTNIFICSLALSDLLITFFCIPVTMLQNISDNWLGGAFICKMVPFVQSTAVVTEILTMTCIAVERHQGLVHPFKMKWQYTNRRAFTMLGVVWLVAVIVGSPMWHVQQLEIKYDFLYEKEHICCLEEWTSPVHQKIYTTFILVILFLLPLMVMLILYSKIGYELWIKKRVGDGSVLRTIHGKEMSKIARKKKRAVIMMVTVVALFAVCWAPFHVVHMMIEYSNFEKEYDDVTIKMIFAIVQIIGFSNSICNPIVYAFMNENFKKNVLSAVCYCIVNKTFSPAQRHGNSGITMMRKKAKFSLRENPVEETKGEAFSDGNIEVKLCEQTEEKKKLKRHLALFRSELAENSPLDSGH
The assay can be described thus: Agonist activity at human QRFPR expressed in CHO cells co-expressing Galpha16 assessed as increase Ca2+ mobilization after 3 mins by Fluo-4 AM-based scanning fluorometery. It counts as functional, cell-based. Summed up:
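CHO-Gα16 cells stably expressing human QRFPR, seeded at 40,000 cells/well 24 h ahead. Loaded 1 h with 2 µM Fluo-4 AM plus 0.01% pluronic acid, washed, then 30 min in HBSS with 2.5 mM probenecid and 5 mM HEPES. Compounds added at final 10^-11 to 10^-5 M; fluorescence recorded 3 min on a scanning fluorometer. EC50 from sigmoidal variable-slope fits, ≥3 experiments in triplicate.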
On the technique in general: Calcium flux is commonly read through the fluorescence of an indicator in the cells.

Assay [2] addresses T1, Pyroglutamylated RF-amide peptide receptor. As to the kind of experiment: Antagonist activity at human QRFPR expressed in CHO cells co-expressing Galpha16 assessed as inhibition of 26RFa-induced Ca2+ mobilization preincubated for 15 mins followed by agonist addition measured after 3 mins by Fluo-4 AM-based scanning fluorometery. It counts as functional, cell-based. A digest of the protocol:
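CHO-Gα16-hQRFPR cells loaded 1 h with 2 µM Fluo-4 AM, then incubated 15 min with graded compound. A 10^-7 M final 26RFa pulse was given during recording. Background subtracted, baseline normalized to 100%, peak fluorescence taken per concentration. IC50 from sigmoidal variable-slope fits, ≥3 experiments in triplicate. Maximal effect at 10^-4 M expressed as % inhibition of the 26RFa (10^-7 M) response.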

`C/N=C(\NC)NCCCC[C@H](NC(=O)[C@H](Cc1ccccc1)NC(=O)[C@H](CO)NC(=O)[C@H](Cc1ccccc1)NC(=O)CNC(=O)CN)C(=O)N[C@@H](Cc1ccccc1)C(N)=O` (H-GGFSF[X19]F-NH2): the pEC50 in assay [1] is less than 4.00. The pIC50 in assay [2] is less than 4.00.
Take `N=C(NCCC[C@H](NC(=O)[C@H](Cc1ccccc1)NC(=O)[C@H](CO)NC(=O)[C@H](Cc1ccccc1)NC(=O)CNC(=O)CN)C(=O)N[C@@H](Cc1ccccc1)C(N)=O)N1CCC1` (H-GGFSF[X6]F-NH2): in assay [1], the pEC50 is less than 4.00. The pIC50 in assay [2] is less than 4.00.
On to `CC(C)CNC(=N)NCCCC[C@H](NC(=O)[C@H](Cc1ccccc1)NC(=O)[C@H](CO)NC(=O)[C@H](Cc1ccccc1)NC(=O)CNC(=O)CN)C(=O)N[C@@H](Cc1ccccc1)C(N)=O` (H-GGFSF[X11]F-NH2), for which the pEC50 in assay [1] was 5.56.
Take `CCN(C)C(=N)NCCCC[C@H](NC(=O)[C@H](Cc1ccccc1)NC(=O)[C@H](CO)NC(=O)[C@H](Cc1ccccc1)NC(=O)CNC(=O)CN)C(=O)N[C@@H](Cc1ccccc1)C(N)=O` (H-GGFSF[X2]F-NH2): in assay [1], the pEC50 is less than 4.00. In addition, the pIC50 in assay [2] was less than 4.00.
On to `C/N=C(/NCC[C@H](NC(=O)[C@H](Cc1ccccc1)NC(=O)[C@H](CO)NC(=O)[C@H](Cc1ccccc1)NC(=O)CNC(=O)CN)C(=O)N[C@@H](Cc1ccccc1)C(N)=O)N(C)C` (H-GGFSF[X18]F-NH2), for which, in assay [1], the pEC50 is less than 4.00. Besides, the pIC50 in assay [2] is less than 4.00.
Turning to `CC(C)CNC(=N)NCCC[C@H](NC(=O)[C@H](Cc1ccccc1)NC(=O)[C@H](CO)NC(=O)[C@H](Cc1ccccc1)NC(=O)CNC(=O)CN)C(=O)N[C@@H](Cc1ccccc1)C(N)=O` (H-GGFSF[X16]F-NH2), the pEC50 in assay [1] was 5.82.
With `N=C(NCC[C@H](NC(=O)[C@H](Cc1ccccc1)NC(=O)[C@H](CO)NC(=O)[C@H](Cc1ccccc1)NC(=O)CNC(=O)CN)C(=O)N[C@@H](Cc1ccccc1)C(N)=O)N1CCC1` (H-GGFSF[X9]F-NH2), the pEC50 in assay [1] is less than 4.00. Moreover, the pIC50 in assay [2] was less than 4.00.
`CCCNC(=N)NCCCC[C@H](NC(=O)[C@H](Cc1ccccc1)NC(=O)[C@H](CO)NC(=O)[C@H](Cc1ccccc1)NC(=O)CNC(=O)CN)C(=O)N[C@@H](Cc1ccccc1)C(N)=O` (H-GGFSF[X12]F-NH2): the pEC50 in assay [1] is less than 4.00. Besides, the pIC50 in assay [2] was less than 4.00.
As for `CCN(C)C(=N)NCCC[C@H](NC(=O)[C@H](Cc1ccccc1)NC(=O)[C@H](CO)NC(=O)[C@H](Cc1ccccc1)NC(=O)CNC(=O)CN)C(=O)N[C@@H](Cc1ccccc1)C(N)=O` (H-GGFSF[X21]F-NH2), the negative logarithm of the EC50 (pEC50) in assay [1] was less than 4.00. The pIC50 in assay [2] was less than 4.00.
For the compound `N=C(N)NCCCC[C@H](NC(=O)[C@H](Cc1ccccc1)NC(=O)[C@H](CO)NC(=O)[C@H](Cc1ccccc1)NC(=O)CNC(=O)CN)C(=O)N[C@@H](Cc1ccccc1)C(N)=O` (H-GGFSF[hArg]F-NH2), the pEC50 in assay [1] is 5.72.
For `CCN(CC)C(=N)NCC[C@H](NC(=O)[C@H](Cc1ccccc1)NC(=O)[C@H](CO)NC(=O)[C@H](Cc1ccccc1)NC(=O)CNC(=O)CN)C(=O)N[C@@H](Cc1ccccc1)C(N)=O` (H-GGFSF[X5]F-NH2), the pEC50 in assay [1] is less than 4.00. The pIC50 in assay [2] is less than 4.00.
For `CCN(CC)C(=N)NCCC[C@H](NC(=O)[C@H](Cc1ccccc1)NC(=O)[C@H](CO)NC(=O)[C@H](Cc1ccccc1)NC(=O)CNC(=O)CN)C(=O)N[C@@H](Cc1ccccc1)C(N)=O` (H-GGFSF[X8]F-NH2), the pEC50 in assay [1] is less than 4.00. For the same compound, in assay [2], the pIC50 was less than 4.00.
In the case of `C/N=C(/NC)NCCC[C@H](NC(=O)[C@H](Cc1ccccc1)NC(=O)[C@H](CO)NC(=O)[C@H](Cc1ccccc1)NC(=O)CNC(=O)CN)C(=O)N[C@@H](Cc1ccccc1)C(N)=O` (H-GGFSF[Arg(Me2s)]F-NH2), the pEC50 in assay [1] was less than 4.00. Further, in assay [2], the pIC50 was less than 4.00.
As for `CCNC(=N)NCCC[C@H](NC(=O)[C@H](Cc1ccccc1)NC(=O)[C@H](CO)NC(=O)[C@H](Cc1ccccc1)NC(=O)CNC(=O)CN)C(=O)N[C@@H](Cc1ccccc1)C(N)=O` (H-GGFSF[Arg(Et)]F-NH2), the pEC50 in assay [1] is 5.86.
Turning to `CN(C)C(=N)NCCCC[C@H](NC(=O)[C@H](Cc1ccccc1)NC(=O)[C@H](CO)NC(=O)[C@H](Cc1ccccc1)NC(=O)CNC(=O)CN)C(=O)N[C@@H](Cc1ccccc1)C(N)=O` (H-GGFSF[X3]F-NH2), the pEC50 in assay [1] is less than 4.00. In addition, the pIC50 in assay [2] is less than 4.00.
